Data set [1] has as its target T1, MARK4 (Homo sapiens, UniProt Q96L34).
T1 sequence (Q96L34 1-752): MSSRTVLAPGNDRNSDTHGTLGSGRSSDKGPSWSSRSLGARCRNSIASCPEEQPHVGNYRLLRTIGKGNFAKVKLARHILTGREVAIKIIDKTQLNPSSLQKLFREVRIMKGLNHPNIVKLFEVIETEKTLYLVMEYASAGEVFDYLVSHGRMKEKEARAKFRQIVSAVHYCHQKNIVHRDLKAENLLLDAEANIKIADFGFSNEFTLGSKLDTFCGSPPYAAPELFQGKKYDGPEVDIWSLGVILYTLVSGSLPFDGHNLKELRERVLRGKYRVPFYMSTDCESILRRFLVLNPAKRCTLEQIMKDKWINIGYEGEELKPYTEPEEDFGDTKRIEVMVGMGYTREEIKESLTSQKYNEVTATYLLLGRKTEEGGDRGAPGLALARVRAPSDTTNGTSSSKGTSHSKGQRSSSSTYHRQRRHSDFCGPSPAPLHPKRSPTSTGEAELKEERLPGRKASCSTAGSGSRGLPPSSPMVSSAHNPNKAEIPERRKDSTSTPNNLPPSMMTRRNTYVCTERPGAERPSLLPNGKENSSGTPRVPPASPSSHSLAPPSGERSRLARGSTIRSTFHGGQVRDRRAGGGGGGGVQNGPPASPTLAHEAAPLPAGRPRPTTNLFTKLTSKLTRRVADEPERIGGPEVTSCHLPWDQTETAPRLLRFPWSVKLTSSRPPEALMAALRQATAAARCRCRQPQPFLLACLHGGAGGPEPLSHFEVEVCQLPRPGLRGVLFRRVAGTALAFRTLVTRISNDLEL
Kind of data set: MARK4 enzyme inhibition assay. The class given is biochemical.

For data set [2], the system named is MCF-7 cells. Kind of data set: MTT cell viability assay. The class given is cell-based. As to conditions: Homo sapiens, MCF7, 48 h, read-out: MCF-7 IC50. In short, it runs like this:
(§1)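 MCF-7 or HepG2 cells were seeded at 8000–9000 cells/well. After 10 h they were exposed to test compound (0.1–80 μM) for 48 h at 37 °C in a humidified CO2 incubator. Medium was replaced with MTT (from a 5 mg/mL PBS pH 7.4 stock) in DMEM for 4–5 h. Formazan was dissolved in DMSO and absorbance read at 570/590 nm. Percent viability was used to derive IC50, with mean ± SD of n = 3 and paclitaxel as positive control.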
On the technique in general: Tetrazolium assays rely on reduction of a dye to a coloured formazan, in cell work by metabolically active cells.

Data set [3] concerns HepG2 cells. Nature of the data set: MTT cell viability assay. The class given is cell-based. The note with it: Homo sapiens, HepG2, 48 h, read-out: HepG2 IC50. In short, it runs like this: as §1
Data set [4] concerns HEK293 cells. Nature of the data set: MTT cell viability assay, noncancerous cells. The class given is cell-based, human. The note with it: up to 100 μM, 48 h. In short, it runs like this: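 HEK293 cells were exposed to increasing test compound concentrations for 48 h. Viability was expressed as viable cells as a percentage of untreated control. Data are mean ± SD, n = 3.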

The test system of data set [5] is HepG2 cells. Nature of the data set: Apoptosis assay. The class given is cell-based, human. The note with it: IC50 dose, 10 h, Annexin-V/PI. A digest of the protocol: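 HepG2 cells were seeded at 2.5 × 10^5 cells/well in six-well plates and grown to 80% confluency. They were treated for 10 h at 37 °C, with media-only controls. Cells were trypsinized, washed three times with PBS and stained with FITC-Annexin-V and PI in Annexin binding buffer. About 10,000 events per sample were acquired by flow cytometry. Measurements were duplicate ± SD, with unpaired t-test against vehicle control.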

In data set [6] the test system is MCF-7 cells. Nature of the data set: Estimation of ROS production. The class given is cell-based, human. The note with it: MCF-7, IC50 dose, 5–6 h, vs vehicle control. In short, it runs like this: (§2)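 MCF-7 or HepG2 cells were plated at 2.5 × 10^5 cells/well, treated next day for 5–6 h, with H2O2 as positive control. They were loaded with 10 μM DCFDA for 30 min at 37 °C in the dark, then trypsinized and pelleted. DCF fluorescence was read by spectrofluorimeter (ex 485, em 500–550 nm). Measurements were triplicate, with unpaired t-test against vehicle control.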

The subject of data set [7] is HepG2 cells. Kind of data set: Estimation of ROS production. The class given is cell-based, human. The note with it: HepG2, IC50 dose, 5–6 h, vs vehicle control. In short, it runs like this:
as §2

One may read the IC50 as the concentration at which inhibition is half-maximal. Take `Cc1ccc(C(=NO)n2c([N+](=O)[O-])cnc2C)cc1` [Compound 4c, N-[(2-Methyl-5-nitro-1H-imidazol-1-yl)(4-methylphenyl)methylidene]hydroxylamine]: the results for the IC50 in data set [1], in data set [2] and in data set [3] were greater than 20 µM, 32.5 µM and 33.2 µM, respectively.
The corresponding values for `COc1ccc(C(=NO)n2c([N+](=O)[O-])cnc2C)cc1` [Compound 4b, N-[(4-Methoxyphenyl)(2-methyl-5-nitro-1H-imidazol-1-yl)methylidene]hydroxylamine] are greater than 20 µM, 34.4 µM and 32.7 µM.
The corresponding values for `Cc1ncc([N+](=O)[O-])n1C(=NO)c1ccccc1` [Compound 4a, N-[(2-Methyl-5-nitro-1H-imidazol-1-yl)(phenyl)methylidene]hydroxylamine] are greater than 20 µM, 37.3 µM and 38.5 µM.
Turning to `Cc1ncc([N+](=O)[O-])n1C(=NO)c1ccccc1C(F)(F)F` [Compound 4h, N-{(2-Methyl-5-nitro-1H-imidazol-1-yl)[2-(trifluoromethyl)phenyl]methylidene}hydroxyl Amine], the concentration for half-maximal inhibition (IC50) in data set [1] was found to be 1.47 µM; in data set [2], 3.74 µM; in data set [3], 5.99 µM. Further, the “MARK4 inhibition at a single dose” value in data set [1] (single dose of 20 μM, initial screening) was “significant inhibition”. Besides, in data set [4], the “viability of noncancerous cells (HEK293)” value is “did not affect the viability”. Further, the “apoptosis induced, % of HepG2 cells” value in data set [5] was 20.8%. For the same compound, the “DCF fluorescence (level of ROS production)” value in data set [6] and in data set [7] was “decreases” each time.
Regarding `CCOc1ccc(C(=NO)n2c([N+](=O)[O-])cnc2C)cc1` [Compound 4d, N-[(4-Ethoxyphenyl)(2-methyl-5-nitro-1H-imidazol-1-yl)methylidene]hydroxylamine], the IC50 was greater than 20 µM in data set [1], 33.3 µM in data set [2] and 35.4 µM in data set [3].
For `Cc1ncc([N+](=O)[O-])n1C(=NO)c1ccc(Cl)cc1` [Compound 4f, N-[(4-Chlorophenyl)(2-methyl-5-nitro-1H-imidazol-1-yl)methylidene]hydroxylamine] the same measures were greater than 20 µM, 28.8 µM and 24.8 µM.
The corresponding values for `Cc1ncc([N+](=O)[O-])n1C(=NO)c1ccc([N+](=O)[O-])cc1` [Compound 4g, N-[(2-Methyl-5-nitro-1H-imidazol-1-yl)(4-nitrophenyl)methylidene]hydroxylamine] are 16.2 µM, 22.5 µM and 25.3 µM.
The corresponding values for `CCc1ccc(C(=NO)n2c([N+](=O)[O-])cnc2C)cc1` [Compound 4e, N-[(4-Ethylphenyl)(2-methyl-5-nitro-1H-imidazol-1-yl)methylidene]hydroxylamine] are 18.5 µM, 23.3 µM and 21.5 µM.

Values taken from paper PMC7495461 (ACS Omega, 2020).
